# The source made the active and inactive calls. No cut-off for these calls is given here.
# Experiments:
# [1] = biological target: Dual specificity protein kinase CLK2 (Homo sapiens, UniProt P49760); assay: Inhibition of N-terminal FLAG-tagged human CLK2 using ULight MBP peptide as substrate incubated for 10 mins in presence of ATP incubated for 45 mins by LANCE Ultra kinase assay
# [2] = biological target: Dual specificity protein kinase CLK1 (Homo sapiens) (UniProt P49759); assay: Inhibition of CLK (unknown origin) in human HCT-116 cells assessed as phospho SR level at 10 uM incubated for 6 hrs by immunoblot analysis; format: cell-based
# Sequence of Dual specificity protein kinase CLK1 (Homo sapiens) (P49759 whole entry, looked up): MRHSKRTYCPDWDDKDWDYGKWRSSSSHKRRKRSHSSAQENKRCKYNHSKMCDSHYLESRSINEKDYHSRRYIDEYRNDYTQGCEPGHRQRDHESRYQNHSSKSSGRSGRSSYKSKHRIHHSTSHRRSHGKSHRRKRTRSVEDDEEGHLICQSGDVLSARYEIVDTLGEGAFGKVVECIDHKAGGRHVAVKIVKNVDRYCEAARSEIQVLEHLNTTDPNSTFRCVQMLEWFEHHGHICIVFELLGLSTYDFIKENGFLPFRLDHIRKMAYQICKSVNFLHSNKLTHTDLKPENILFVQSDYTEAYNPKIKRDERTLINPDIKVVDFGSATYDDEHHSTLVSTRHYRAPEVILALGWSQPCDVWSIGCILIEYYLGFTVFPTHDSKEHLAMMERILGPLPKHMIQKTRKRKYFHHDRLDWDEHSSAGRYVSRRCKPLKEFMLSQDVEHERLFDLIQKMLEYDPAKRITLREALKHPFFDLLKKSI
# Summary of the method: (§1)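 HCT116 cells were exposed to compound for 3 or 6 h, then lysed in 1× SDS sample buffer (0.16% SDS, Tris-HCl pH 6.8) and boiled 5 min. Lysates were run on 5–15% or 4–12% gradient gels and transferred to nitrocellulose or PVDF. Membranes were blocked in 5% milk or 3% BSA/TBS-T and probed overnight at 4 °C with anti-SR protein (16H3) or anti-phospho-SR (1H4, 1/1000), with GAPDH as loading control.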
# HCT-116 = assay: Cytotoxicity against human HCT-116 cells assessed as inhibition of cell viability incubated for > 24 hrs; format: functional
# [3] = biological target: Dual specificity protein kinase CLK1 (Homo sapiens) (UniProt P49759); assay: Inhibition of CLK (unknown origin) in human HCT-116 cells assessed as SRSF4 level at 10 uM incubated for 6 hrs by immunoblot analysis; format: cell-based; summary of the method: as §1
# [4] = biological target: Dual specificity protein kinase CLK1 (Homo sapiens) (UniProt P49759); assay: Inhibition of CLK (unknown origin) in human HCT-116 cells assessed as SRSF1 level at 10 uM incubated for 6 hrs by immunoblot analysis; format: cell-based; summary of the method: as §1
# [5] = biological target: Dual specificity protein kinase CLK1 (Homo sapiens) (UniProt P49759); assay: Inhibition of CLK (unknown origin) in human HCT-116 cells assessed as SRSF6 level at 10 uM incubated for 6 hrs by immunoblot analysis; format: cell-based; summary of the method: as §1
# Sequence of Dual specificity protein kinase CLK2 (P49760 whole entry): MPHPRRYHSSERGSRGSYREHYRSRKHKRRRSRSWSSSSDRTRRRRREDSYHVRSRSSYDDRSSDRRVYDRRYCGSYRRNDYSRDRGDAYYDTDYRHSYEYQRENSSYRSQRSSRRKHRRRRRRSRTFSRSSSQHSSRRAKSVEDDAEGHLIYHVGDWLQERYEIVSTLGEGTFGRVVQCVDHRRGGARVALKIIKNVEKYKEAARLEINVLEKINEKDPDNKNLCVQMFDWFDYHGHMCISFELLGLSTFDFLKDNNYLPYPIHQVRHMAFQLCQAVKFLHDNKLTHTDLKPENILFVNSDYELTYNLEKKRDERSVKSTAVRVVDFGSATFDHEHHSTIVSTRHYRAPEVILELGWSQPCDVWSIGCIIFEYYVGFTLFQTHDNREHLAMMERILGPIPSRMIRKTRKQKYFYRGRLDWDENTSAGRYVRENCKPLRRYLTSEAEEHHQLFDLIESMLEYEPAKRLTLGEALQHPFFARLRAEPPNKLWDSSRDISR
smiles,measurement,setting,value
CC(C)(CCc1nn[nH]n1)c1ccc(C(=O)Nc2cn3cc(-c4ccncc4)ccc3n2)cc1,IC50,[1],50 nM
CC(C)(CCc1nn[nH]n1)c1ccc(C(=O)Nc2cn3cc(C(F)(F)F)ccc3n2)cc1,IC50,[1],360 nM
CC(C)(C(=O)N1CCNCC1)c1ccc(C(=O)Nc2cn3cc(-c4ccncc4)ccc3n2)cc1,IC50,[1],150 nM
CCOC(=O)c1c(/C(C#N)=C\N)c2ccc(Cl)c(Cl)c2n1C,inhibition,[2],Active
same,GI,HCT-116,>50 µM
same,inhibition,[3],Active
same,inhibition,[4],Active
same,inhibition,[5],Active
CCN1CCN(C(=O)C(C)(C)c2ccc(C(=O)Nc3cn4cc(-c5ccncc5)ccc4n3)cc2)CC1,IC50,[1],15 nM

# Reference: ChEMBL document CHEMBL5696444 (Nat Commun, 2017)
